Measurements as given in paper PMC9110138 (Biomedicine & Pharmacotherapy, 2022).

Assays:
human recombinant CYP3A4 = human recombinant CYP3A4 (Homo sapiens, UniProt P08684); conditions: microsomal and recombinant enzyme experiments; cited from earlier work
SARS-CoV-2 = conditions: cited from earlier work; for effect on viral replication in Calu-3 cells: infected with SARS-CoV-2 at MOI 0.001 for 90 min
[1] = test system: human intestinal epithelial cells; conditions: up to 50 μM, 24 h cytotoxicity assays; cited from earlier work
PHHs = conditions: up to 50 μM, 24 h cytotoxicity assays; cited from earlier work
HSA = conditions: previous investigation; cited from earlier work
CYP1A2 [2] = target: T1, CYP1A2 (Homo sapiens, UniProt P05177); assay: Fluorometric CYP1A2 assay in human hepatic microsomes; format: in vitro ADME; conditions: MI-1851 50 µM; α-naphthoflavone 6 µM
T1 sequence (P05177 1-516): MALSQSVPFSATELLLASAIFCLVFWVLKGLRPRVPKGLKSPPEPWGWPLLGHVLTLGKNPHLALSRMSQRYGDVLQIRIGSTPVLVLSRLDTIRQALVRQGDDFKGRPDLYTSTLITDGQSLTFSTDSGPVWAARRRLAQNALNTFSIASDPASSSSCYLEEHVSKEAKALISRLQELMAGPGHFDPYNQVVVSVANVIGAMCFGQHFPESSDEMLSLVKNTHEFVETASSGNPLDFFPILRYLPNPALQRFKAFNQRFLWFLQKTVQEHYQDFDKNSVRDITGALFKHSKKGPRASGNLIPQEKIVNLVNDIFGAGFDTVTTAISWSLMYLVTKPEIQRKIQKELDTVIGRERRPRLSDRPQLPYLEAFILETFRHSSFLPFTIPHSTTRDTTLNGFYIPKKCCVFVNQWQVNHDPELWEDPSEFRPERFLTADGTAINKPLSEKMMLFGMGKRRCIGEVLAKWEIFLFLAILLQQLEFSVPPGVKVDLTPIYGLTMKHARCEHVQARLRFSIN
Method in brief: (§1)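 Human hepatic microsomes were mixed with assay buffer and NADPH-generating system. They were preincubated 15 min at 37 °C with test compound (added solutions 0–250 µM), reference inhibitor or buffer-only background control. A fluorogenic substrate/NADP+ mixture followed, with final protein 10 µg/well. Fluorescence ex/em was 406/468 nm (CYP1A2), 415/502 nm (CYP2C9) and 390/468 nm (CYP2D6). Results are substrate RFU% as mean ± SEM, n = 3 or 4.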

CYP1A2 [3] = target: T1, CYP1A2; assay: CYP1A2 luminescent P450-Glo assay in PHHs; format: cell-based; conditions: 2 h; MI-1851 10, 20, 50 and 100 µM; α-naphthoflavone 10 µM
Method in brief: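 Cryopreserved primary human hepatocytes were thawed in recovery medium and plated for 6 h in medium with 5% FBS. They were then kept FBS-free on collagen-coated membrane inserts at 37 °C, 5% CO2. Cells were washed in serum-free medium and exposed 2 h to test compound (0–100 µM; freshly diluted from 10 mM DMSO stock). CYP1A2 was read by P450-Glo with luciferin 1A2. Groups were compared by one-way ANOVA/Tukey.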

[4] = test system: SARS-CoV-2 pseudoparticles; conditions: cited from earlier work
CYP2C9 = CYP2C9 (Homo sapiens, UniProt P11712); assay: Fluorometric CYP2C9 assay in human hepatic microsomes; format: in vitro ADME; conditions: MI-1851 50 µM; tienilic acid 60 µM
Chain of CYP2C9 (P11712 whole entry): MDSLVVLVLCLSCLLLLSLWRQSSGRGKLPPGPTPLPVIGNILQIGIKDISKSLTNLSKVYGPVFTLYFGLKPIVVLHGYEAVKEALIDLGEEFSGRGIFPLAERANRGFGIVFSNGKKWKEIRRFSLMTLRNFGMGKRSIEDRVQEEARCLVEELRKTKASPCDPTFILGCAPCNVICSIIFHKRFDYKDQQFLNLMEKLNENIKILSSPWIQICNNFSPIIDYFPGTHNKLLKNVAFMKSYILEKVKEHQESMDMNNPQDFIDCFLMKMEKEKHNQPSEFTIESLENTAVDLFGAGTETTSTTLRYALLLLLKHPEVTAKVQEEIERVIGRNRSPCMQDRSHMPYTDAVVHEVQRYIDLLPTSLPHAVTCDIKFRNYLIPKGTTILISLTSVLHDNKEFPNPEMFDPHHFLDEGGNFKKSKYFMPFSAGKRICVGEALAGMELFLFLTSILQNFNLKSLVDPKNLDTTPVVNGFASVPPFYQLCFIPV
Method in brief: as §1

CYP2D6 = CYP2D6 (Homo sapiens, UniProt P10635); assay: Fluorometric CYP2D6 assay in human hepatic microsomes; format: in vitro ADME; conditions: MI-1851 50 µM; quinidine 3 µM
Chain of CYP2D6 (P10635 whole entry): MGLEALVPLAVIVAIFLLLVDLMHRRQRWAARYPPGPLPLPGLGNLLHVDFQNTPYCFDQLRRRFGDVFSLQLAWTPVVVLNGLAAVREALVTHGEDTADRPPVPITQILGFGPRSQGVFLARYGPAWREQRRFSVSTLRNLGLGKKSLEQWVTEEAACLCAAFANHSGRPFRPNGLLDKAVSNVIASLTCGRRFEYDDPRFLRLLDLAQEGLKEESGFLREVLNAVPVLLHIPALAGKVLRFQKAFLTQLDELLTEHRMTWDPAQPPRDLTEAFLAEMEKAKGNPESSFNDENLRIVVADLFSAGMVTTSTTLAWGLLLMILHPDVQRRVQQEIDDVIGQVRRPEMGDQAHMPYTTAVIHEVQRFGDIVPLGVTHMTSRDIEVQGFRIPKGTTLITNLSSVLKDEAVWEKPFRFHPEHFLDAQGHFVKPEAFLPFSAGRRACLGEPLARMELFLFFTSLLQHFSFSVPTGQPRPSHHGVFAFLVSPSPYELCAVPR
Method in brief: as §1

[5] = canavanine, replacing arginine in P2 and P4; cited from earlier work

Chain of human recombinant CYP3A4 (P08684 whole entry): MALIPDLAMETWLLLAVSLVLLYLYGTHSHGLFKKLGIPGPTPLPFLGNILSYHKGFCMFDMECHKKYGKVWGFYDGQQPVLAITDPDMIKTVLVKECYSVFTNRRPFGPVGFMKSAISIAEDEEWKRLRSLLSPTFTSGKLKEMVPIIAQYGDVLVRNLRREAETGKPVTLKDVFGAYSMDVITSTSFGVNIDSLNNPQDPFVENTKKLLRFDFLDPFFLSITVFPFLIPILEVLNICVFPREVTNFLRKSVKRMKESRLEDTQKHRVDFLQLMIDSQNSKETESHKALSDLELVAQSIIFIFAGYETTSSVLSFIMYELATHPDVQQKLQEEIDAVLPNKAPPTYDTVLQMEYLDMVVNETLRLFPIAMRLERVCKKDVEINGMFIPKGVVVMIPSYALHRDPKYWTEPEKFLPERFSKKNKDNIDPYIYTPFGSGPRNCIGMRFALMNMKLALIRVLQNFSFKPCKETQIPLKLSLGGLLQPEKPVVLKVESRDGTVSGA

COc1ccc(-c2cccc(S(=O)(=O)N[C@@H](Cc3cccc(C(=N)N)c3)C(=O)N3CCN(C(=O)NC4CCCCC4)CC3)c2)c(OC)c1 [MI-1900]
inhibition of CYP3A4 (human recombinant CYP3A4): potent inhibitors of CYP3A4 at the nanomolar or low micromolar range
effect on viral titers in human airway epithelial Calu-3 cells (SARS-CoV-2): efficiently reduced
effect on viral replication in Calu-3 cells (SARS-CoV-2): inhibit viral replication
damage to human intestinal epithelial cells [1]: did not cause damage
damage to PHHs (PHHs): did not cause damage
interactions with HSA (HSA): no or only weak interactions

O=c1cc(-c2ccccc2)oc2c1ccc1ccccc12 [α-naphthoflavone]
effect on human microsomal CYP1A2 activity (CYP1A2 [2]): significant inhibition
effect on CYP1A2 activity in PHHs (CYP1A2 [3]): significant inhibitory effects

CCOC(=O)[C@H]1O[C@@H]1C(=O)N[C@@H](CC(C)C)C(=O)NCCC(C)C [E64d]
effect on infection with SARS-CoV-2 pseudoparticles [4]: could decrease infection

aprotinin
effect on virus replication in vitro (SARS-CoV-2; 10 µM, 48 h post infection): decreased the virus replication
effect on viral replication in Calu-3 cells (SARS-CoV-2): inhibit viral replication

N=C(N)c1cccc(C[C@H](NS(=O)(=O)c2cccc(-c3ccc(Cl)cc3Cl)c2)C(=O)N2CCC(CCN)CC2)c1.O=C(O)C(F)(F)F.O=C(O)C(F)(F)F [MI-432]
inhibition of CYP3A4 (human recombinant CYP3A4): potent inhibitors of CYP3A4 at the nanomolar or low micromolar range
effect on viral titers in human airway epithelial Calu-3 cells (SARS-CoV-2): efficiently reduced
effect on viral replication in Calu-3 cells (SARS-CoV-2): inhibit viral replication
interactions with HSA (HSA): no or only weak interactions

O=C(O)COc1ccc(C(=O)c2cccs2)c(Cl)c1Cl [tienilic acid]
effect on human microsomal CYP2C9 activity (CYP2C9): significant inhibition

C=C[C@H]1C[N@@]2CC[C@H]1C[C@@H]2[C@@H](O)c1ccnc2ccc(OC)cc12 [quinidine]
effect on human microsomal CYP2D6 activity (CYP2D6): significant inhibition

N=C(N)NOCC[C@H](N)C(=O)O [canavanine]
pKa [5]: 7.04
